Laboratory results from ChEMBL document CHEMBL1671716, “Antimicrobial susceptibility patterns for recent clinical isolates of anaerobic bacteria in South Korea” (2010).
≈ marks a conversion by molar mass, not a printed value.

Columns and labels:
[1] = test system: Bacteroides caccae; assay: Antimicrobial activity against Bacteroides caccae after 48 hrs by agar dilution method; assay type: functional
Method in brief: (§1)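 MICs on clinical anaerobe isolates by the CLSI agar dilution method. Inoculum of 10^5 CFU applied with a Steers replicator. Plates incubated 48 h at 37°C in an anaerobic chamber.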

[2] = test system: Parabacteroides distasonis; assay: Antimicrobial activity against Bacteroides distasonis after 48 hrs by agar dilution method; assay type: functional; method in brief: as §1
[3] = test system: Phocaeicola vulgatus; assay: Antimicrobial activity against Bacteroides vulgatus after 48 hrs by agar dilution method; assay type: functional; method in brief: as §1
[4] = test system: Bacteroides ovatus; assay: Antimicrobial activity against Bacteroides ovatus after 48 hrs by agar dilution method; assay type: functional; method in brief: as §1
[5] = test system: Bacteroides fragilis; assay: Antimicrobial activity against Bacteroides fragilis assessed as percent resistant isolates after 48 hrs by agar dilution method; assay type: functional
Method in brief: (§2)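 CLSI agar dilution on recent Korean clinical anaerobe isolates. Inoculum 10^5 CFU per spot by replicator. Plates incubated in an anaerobic chamber at 37°C for 48 h. For piperacillin plus tazobactam, tazobactam was held constant at 4 μg/ml. Resistance and susceptibility rates derived from MICs.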

[6] = test system: Bacteroides thetaiotaomicron; assay: Antimicrobial activity against Bacteroides thetaiotaomicron assessed as percent susceptible isolates after 48 hrs by agar dilution method; assay type: functional
[7] = test system: Bacteroides caccae; assay: Antimicrobial activity against Bacteroides caccae assessed as percent susceptible isolates after 48 hrs by agar dilution method; assay type: functional
[8] = test system: Phocaeicola vulgatus; assay: Antimicrobial activity against Bacteroides vulgatus assessed as percent susceptible isolates after 48 hrs by agar dilution method; assay type: functional
[9] = test system: Prevotella intermedia; assay: Antimicrobial activity against Prevotella intermedia after 48 hrs by agar dilution method; assay type: functional
Method in brief: (§3)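 CLSI agar dilution (M11-A7); inoculum 10^5 CFU applied by replicator; plates incubated anaerobically 48 h at 37°C. For piperacillin-tazobactam, tazobactam held constant at 4 μg/ml.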

[10] = test system: Prevotella bivia; assay: Antimicrobial activity against Prevotella bivia after 48 hrs by agar dilution method; assay type: functional; method in brief: as §3
[11] = test system: Prevotella intermedia; assay: Antimicrobial activity against Prevotella intermedia assessed as percent susceptible isolates after 48 hrs by agar dilution method; assay type: functional; method in brief: as §3
[12] = test system: Prevotella bivia; assay: Antimicrobial activity against Prevotella bivia assessed as percent susceptible isolates after 48 hrs by agar dilution method; assay type: functional; method in brief: as §3
[13] = test system: Prevotella buccae; assay: Antimicrobial activity against Prevotella buccae assessed as percent susceptible isolates after 48 hrs by agar dilution method; assay type: functional, Segatella buccae; method in brief: as §3
[14] = test system: Hoylesella oralis; assay: Antimicrobial activity against Prevotella oralis assessed as percent resistant isolates after 48 hrs by agar dilution method; assay type: functional; method in brief: as §2
[15] = test system: Fusobacterium mortiferum; assay: Antimicrobial activity against Fusobacterium mortiferum after 48 hrs by agar dilution method; assay type: functional; method in brief: as §3
[16] = test system: Parvimonas micra; assay: Antimicrobial activity against Peptostreptococcus micros assessed as percent susceptible isolates after 48 hrs by agar dilution method; assay type: functional; method in brief: as §2
[17] = test system: Peptoniphilus asaccharolyticus; assay: Antimicrobial activity against Peptoniphilus asaccharolyticus after 48 hrs by agar dilution method; assay type: functional; method in brief: as §3
[18] = test system: Finegoldia magna; assay: Antimicrobial activity against Finegoldia magna after 48 hrs by agar dilution method; assay type: functional; method in brief: as §3
[19] = test system: Clostridium perfringens; assay: Antimicrobial activity against Clostridium perfringens after 48 hrs by agar dilution method; assay type: functional
[20] = test system: Clostridium perfringens; assay: Antimicrobial activity against Clostridium perfringens assessed as percent susceptible isolates after 48 hrs by agar dilution method; assay type: functional
[21] = test system: Clostridioides difficile; assay: Antimicrobial activity against Clostridium difficile after 48 hrs by agar dilution method; assay type: functional
[22] = test system: Actinomyces israelii; assay: Antimicrobial activity against Actinomyces israelii after 48 hrs by agar dilution method; assay type: functional; method in brief: as §1
[23] = test system: Schaalia meyeri; assay: Antimicrobial activity against Actinomyces meyeri after 48 hrs by agar dilution method; assay type: functional; method in brief: as §1
[24] = test system: Schaalia meyeri; assay: Antimicrobial activity against Actinomyces meyeri assessed as percent resistant isolates after 48 hrs by agar dilution method; assay type: functional; method in brief: as §2
[25] = test system: Actinomyces naeslundii; assay: Antimicrobial activity against Actinomyces naeslundii assessed as percent resistant isolates after 48 hrs by agar dilution method; assay type: functional; method in brief: as §2
[26] = test system: Bifidobacterium adolescentis; assay: Antimicrobial activity against Bifidobacterium adolescentis after 48 hrs by agar dilution method; assay type: functional; method in brief: as §1
[27] = test system: Eggerthella lenta; assay: Antimicrobial activity against Eubacterium lentum assessed as percent susceptible isolates after 48 hrs by agar dilution method; assay type: functional; method in brief: as §3
[28] = test system: Eggerthella lenta; assay: Antimicrobial activity against Eubacterium lentum assessed as percent resistant isolates after 48 hrs by agar dilution method; assay type: functional; method in brief: as §2
[29] = test system: Eubacterium sp.; assay: Antimicrobial activity against Eubacterium sp. after 48 hrs by agar dilution method; assay type: functional; method in brief: as §3

C[C@@H](O)[C@H]1C(=O)N2C(C(=O)O)=C(S[C@@H]3CN[C@H](C(=O)N(C)C)C3)[C@H](C)[C@H]12 [MEROPENEM]
MIC50 [1]: 0.25 µg/mL (≈ 0.652 µM)
MIC90 [1]: 2 µg/mL (≈ 5.22 µM)
MIC50 [2]: 0.25 µg/mL (≈ 0.652 µM)
MIC90 [2]: 2 µg/mL (≈ 5.22 µM)
MIC50 [3]: 0.25 µg/mL (≈ 0.652 µM)
MIC90 [3]: 2 µg/mL (≈ 5.22 µM)
MIC50 [4]: 0.25 µg/mL (≈ 0.652 µM)
MIC90 [4]: 2 µg/mL (≈ 5.22 µM)
Activity [5]: 3%
Activity [6]: 98%
Activity [7]: 98%
Activity [8]: 98%
MIC50 [9]: 0.06 µg/mL (≈ 0.156 µM)
MIC90 [9]: 0.06 µg/mL (≈ 0.156 µM)
MIC50 [10]: 0.125 µg/mL (≈ 0.326 µM)
MIC90 [10]: 0.5 µg/mL (≈ 1.3 µM)
Activity [11]: 100%
Activity [12]: 100%
Activity [13]: 100%
Activity [14]: 0%
MIC [15]: 0.008 µg/mL (≈ 0.0209 µM)
Activity [16]: 0%
MIC50 [17]: ≤ 0.008 µg/mL
MIC90 [17]: 0.03 µg/mL (≈ 0.0782 µM)
MIC50 [18]: 0.06 µg/mL (≈ 0.156 µM)
MIC90 [18]: 0.125 µg/mL (≈ 0.326 µM)
MIC50 [19]: 0.015 µg/mL (≈ 0.0391 µM)
MIC90 [19]: 0.015 µg/mL (≈ 0.0391 µM)
Activity [20]: 100%
MIC50 [21]: 2 µg/mL (≈ 5.22 µM)
MIC90 [21]: 2 µg/mL (≈ 5.22 µM)
MIC50 [22]: 0.125 µg/mL (≈ 0.326 µM)
MIC90 [22]: 2 µg/mL (≈ 5.22 µM)
MIC50 [23]: 0.125 µg/mL (≈ 0.326 µM)
MIC90 [23]: 2 µg/mL (≈ 5.22 µM)
Activity [24]: 8%
Activity [25]: 8%
MIC50 [26]: 0.125 µg/mL (≈ 0.326 µM)
MIC90 [26]: 2 µg/mL (≈ 5.22 µM)
Activity [27]: 92%
Activity [28]: 8%
MIC50 [29]: 0.125 µg/mL (≈ 0.326 µM)
MIC90 [29]: 2 µg/mL (≈ 5.22 µM)

CO[C@@]1(NC(=O)Cc2cccs2)C(=O)N2C(C(=O)O)=C(COC(N)=O)CS[C@@H]21 [CEFOXITIN]
MIC50 [1]: 32 µg/mL (≈ 74.9 µM)
MIC90 [1]: 32 µg/mL (≈ 74.9 µM)
MIC50 [2]: 32 µg/mL (≈ 74.9 µM)
MIC90 [2]: 32 µg/mL (≈ 74.9 µM)
MIC50 [3]: 32 µg/mL (≈ 74.9 µM)
MIC90 [3]: 32 µg/mL (≈ 74.9 µM)
MIC50 [4]: 32 µg/mL (≈ 74.9 µM)
MIC90 [4]: 32 µg/mL (≈ 74.9 µM)
Activity [5]: 5%
Activity [6]: 25%
Activity [7]: 25%
Activity [8]: 25%
MIC50 [9]: 2 µg/mL (≈ 4.68 µM)
MIC90 [9]: 4 µg/mL (≈ 9.36 µM)
MIC50 [10]: 1 µg/mL (≈ 2.34 µM)
MIC90 [10]: 32 µg/mL (≈ 74.9 µM)
Activity [11]: 100%
Activity [12]: 89%
Activity [13]: 89%
Activity [14]: 0%
MIC [15]: 0.06 µg/mL (≈ 0.14 µM)
Activity [16]: 0%
MIC50 [17]: ≤ 0.06 µg/mL
MIC90 [17]: 0.5 µg/mL (≈ 1.17 µM)
MIC50 [18]: 0.5 µg/mL (≈ 1.17 µM)
MIC90 [18]: 1 µg/mL (≈ 2.34 µM)
MIC50 [19]: 1 µg/mL (≈ 2.34 µM)
MIC90 [19]: 2 µg/mL (≈ 4.68 µM)
Activity [20]: 100%
MIC [21]: 64 µg/mL (≈ 150 µM)
MIC50 [21]: 64 µg/mL (≈ 150 µM)
MIC90 [21]: > 128 µg/mL
MIC50 [22]: 2 µg/mL (≈ 4.68 µM)
MIC90 [22]: 16 µg/mL (≈ 37.4 µM)
MIC50 [23]: 2 µg/mL (≈ 4.68 µM)
MIC90 [23]: 16 µg/mL (≈ 37.4 µM)
Activity [24]: 0%
Activity [25]: 0%
MIC50 [26]: 2 µg/mL (≈ 4.68 µM)
MIC90 [26]: 16 µg/mL (≈ 37.4 µM)
Activity [27]: 92%
Activity [28]: 0%
MIC50 [29]: 2 µg/mL (≈ 4.68 µM)
MIC90 [29]: 16 µg/mL (≈ 37.4 µM)
